Reference: ChEMBL document CHEMBL1126943, “N-substituted dibenzoxazepines as analgesic PGE2 antagonists” (J Med Chem, 1993)
“And” between values parts separate entries of the source, which are not always exact repeats. Equal values may be shown once. The source made the active and inactive calls. The rule behind the calls is not given here.

How the values were obtained:
Mus musculus [1] = experiment: Antinociception at dosage of 30 mg/kg administered in 10 mice.; assay type: functional
How it was run: (§1)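 Male albino CD-1 mice, 20–30 g, were given test compound sc or ig (0.1 mL/10 g) at 30 mg/kg. After 25 min they received 0.025% (w/v) phenylbenzoquinone ip. Writhes were counted for 10 min, starting 5 min later. A mouse counted as protected if its writhes were ≤ half the median of that day's saline group. The result is the number of mice protected.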

Cavia porcellus [2] = organism: Cavia porcellus; experiment: Antinociceptive activity against PGE-2 in guinea pig ileum at 3 uM; inactive; assay type: functional, organism-based
Mus musculus [3] = experiment: Effective dose required for writhing response in mouse […] on ig administration; assay type: functional; conditions: po
How it was run: (§2)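 In the mouse phenylbenzoquinone writhing test, male CD-1 mice (20–30 g) were dosed ig or sc. After 25 min, 0.025% phenylbenzoquinone was given ip, and writhes were counted over 10 min beginning 5 min later. Protection meant ≤ half the saline median. The ED50 is the dose protecting 50% of mice, with 95% confidence limits from maximum likelihood.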

Cavia porcellus [4] = organism: Cavia porcellus; experiment: Antinociceptive activity against PGE-2 in guinea pig ileum at 3 uM; assay type: functional; conditions: read-out: pA2 (converted)
How it was run: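 Ileum segments (2 cm) from male Hartley guinea pigs were held in modified Tyrode with atropine (0.14 μM) and pyrilamine (2.5 μM), at 37 °C under 95% O2/5% CO2 and 1 g tension. PGE2 concentration–response curves (2 min per dose) were run without and then with test compound. pA2 was calculated from the dose ratio at 3 μM compound.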

Mus musculus [5] = experiment: Effective dose required for writhing response in mouse […] on sc administration; assay type: functional; how it was run: as §2
Mus musculus [6] = experiment: Compound was evaluated for antinociception at dosage of 30 mg/kg administered in 9 mice; assay type: functional; how it was run: as §1

## Cl.O=C(NNC(=O)N1Cc2ccccc2Oc2ccc(Cl)cc21)c1ccccn1
Mus musculus [1]; 30 mg/kg
  No. of mice: 3 and 2
Cavia porcellus [2]
  pA2: inactive

## CC(C)Cc1ccc(C(C)C(=O)O)cc1 (stereo not given) [IBUPROFEN]
Mus musculus [3]
  ED50: 4.8 mg/kg

## Cl.O=C(/C=C/c1ccncc1)NNC(=O)N1Cc2ccccc2Oc2ccc(Cl)cc21
Mus musculus [1]; 30 mg/kg
  No. of mice: 2 and 4

## O=C(CCCCCl)NNC(=O)N1Cc2ccccc2Oc2ccc(Cl)cc21 [PINADOLINE]
Cavia porcellus [4]
  Kb: 631 nM

## CC(=O)NNC(=O)N1Cc2ccccc2Oc2ccc(Cl)cc21
Cavia porcellus [4]
  Kb: 3160 nM

## Cl.O=C(NNC(=O)N1Cc2ccccc2Oc2ccc(Cl)cc21)c1cccnc1
Mus musculus [1]; 30 mg/kg
  No. of mice: 3 and 1
Cavia porcellus [2]
  pA2: inactive

## Cl.O=C(CCc1ccccn1)NNC(=O)N1Cc2ccccc2Oc2ccc(Cl)cc21
Mus musculus [3]
  ED50: 5.8 mg/kg
Mus musculus [5]
  ED50: 9.8 mg/kg
Cavia porcellus [4]
  Kb: 398 nM

## O=C(CCc1cc[n+]([O-])cc1)NNC(=O)N1Cc2ccccc2Oc2ccc(Cl)cc21
Mus musculus [1]
  No. of mice: 5

## Cl.O=C(CCc1cccnc1)NNC(=O)N1Cc2ccccc2Oc2ccc(Cl)cc21
Mus musculus [1]; 30 mg/kg
  No. of mice: 6 and 5

## O=C(CCc1cccc[n+]1[O-])NNC(=O)N1Cc2ccccc2Oc2ccc(Cl)cc21
Mus musculus [1]; 30 mg/kg
  No. of mice: 1 and 3

## Cl.O=C(CCCc1ccccn1)NNC(=O)N1Cc2ccccc2Oc2ccc(Cl)cc21
Mus musculus [1]; 30 mg/kg
  No. of mice: 4 and 5

## Cl.O=C(Cc1ccccn1)NNC(=O)N1Cc2ccccc2Oc2ccc(Cl)cc21
Mus musculus [1]
  No. of mice: 2
Cavia porcellus [2]
  pA2: inactive

## Cl.O=C(NNC(=O)C(F)(F)Cc1ccccn1)N1Cc2ccccc2Oc2ccc(Cl)cc21
Mus musculus [3]
  ED50: 9.7 mg/kg

## Cl.O=C(Cc1ccncc1)NNC(=O)N1Cc2ccccc2Oc2ccc(Cl)cc21
Mus musculus [1]
  No. of mice: 1
Mus musculus [6]
  No. of mice: 3

## Cl.O=C(CCc1ccncc1)NNC(=O)N1Cc2ccccc2Oc2ccc(Cl)cc21
Mus musculus [3]
  ED50: 6.8 mg/kg
Mus musculus [5]
  ED50: 6.3 mg/kg
Cavia porcellus [4]
  Kb: 316 nM

## Cl.O=C(NNC(=O)N1Cc2ccccc2Oc2ccc(Cl)cc21)c1ccncc1
Mus musculus [1]; 30 mg/kg
  No. of mice: 1 and 2
Cavia porcellus [2]
  pA2: inactive

## Cl.O=C(NNC(=O)C(F)(F)C(O)c1ccccn1)N1Cc2ccccc2Oc2ccc(Cl)cc21 (stereo not given)
Mus musculus [3]
  ED50: 9.1 mg/kg
Mus musculus [5]
  ED50: 7.1 mg/kg
Cavia porcellus [4]
  Kb: 31.6 nM

## Cl.O=C(NNC(=O)C(F)(F)C(O)c1ccncc1)N1Cc2ccccc2Oc2ccc(Cl)cc21 (stereo not given)
Mus musculus [1]
  No. of mice: 5
Mus musculus [3]
  ED50: 12.3 mg/kg

## CCCC(=O)NNC(=O)N1Cc2ccccc2Oc2ccc(Cl)cc21
Cavia porcellus [4]
  Kb: 1000 nM

## CCCCCC(=O)NNC(=O)N1Cc2ccccc2Oc2ccc(Cl)cc21
Cavia porcellus [4]
  Kb: 251 nM

## O=C(Cc1ccccc1)NNC(=O)N1Cc2ccccc2Oc2ccc(Cl)cc21
Cavia porcellus [4]
  Kb: 1000 nM

## Cl.O=C(/C=C/c1ccccn1)NNC(=O)N1Cc2ccccc2Oc2ccc(Cl)cc21
Mus musculus [1]; 30 mg/kg
  No. of mice: 1 and 2
Cavia porcellus [2]
  pA2: inactive

## O=C(CCCc1ccncc1)NNC(=O)N1Cc2ccccc2Oc2ccc(Cl)cc21
Mus musculus [1]
  No. of mice: 6
Mus musculus [5]
  ED50: 9.7 mg/kg

## CC(=O)Oc1ccccc1C(=O)O [ASPIRIN]
Mus musculus [3]
  ED50: 42.3 mg/kg

## Cl.O=C(Cc1cccnc1)NNC(=O)N1Cc2ccccc2Oc2ccc(Cl)cc21
Mus musculus [1]; 30 mg/kg
  No. of mice: 3 and 5

## O=C(/C=C/c1cccnc1)NNC(=O)N1Cc2ccccc2Oc2ccc(Cl)cc21
Mus musculus [1]; 30 mg/kg
  No. of mice: 6 and 5
